Test results: ChEMBL document CHEMBL4219184, “Design, synthesis, and biological evaluation of new B-RafV600E kinase inhibitors” (Bioorg Med Chem, 2018)
One block for each compound: values may come before it. Calls of active or inactive are those of the source. The rule behind the calls is not given here.

Legend:
[1] = target: Serine/threonine-protein kinase B-raf (Mus musculus, UniProt P28028, V600E); assay: Inhibition of mouse full length GST-tagged BRAF V600E mutant using recombinant human full length N-terminal His-tagged MEK1 as substrate preincubated for 1 hr followed by substrate addition measured after 25 mins by Nu-page gel-based phosphor screen analysis
A-375 [2] = assay: Antiproliferative activity against human A375 cells harboring BRAF V600E mutant after 48 hrs by MTT assay; type: functional, cell-based; details: A-375, 48 h
Procedure, shortened: (§1)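 MTT assay. Cells seeded at 10^4 per well in 96-well plates and left 24 h. Compounds then added at 0.01, 0.1, 1, 10 and 100 µM for 48 h. IC50 values calculated from the viability data.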

HT-29 = assay: Antiproliferative activity against human HT-29 cells harboring BRAF V600E mutant after 48 hrs by MTT assay; type: functional, cell-based; details: HT-29, 48 h; procedure, shortened: as §1
HCT-116 = assay: Antiproliferative activity against wild type BRAF expressing human HCT116 cells after 48 hrs by MTT assay; type: functional, cell-based; details: HCT-116, 48 h; procedure, shortened: as §1
[3] = Antiproliferative activity against wild type BRAF expressing human WM1361 cells after 48 hrs by MTT assay; type: functional; details: WM1361, 48 h; procedure, shortened: as §1
A-375 [4] = assay: Induction of apoptosis in human A375 cells assessed as viable cells at 1 uM after 24 hrs by Annexin V-FITC/propidium iodide double staining-based flow cytometry (reference value: 96.2%); type: functional; details: A-375, 24 h, read-out: Activity
A-375 [5] = assay: Induction of apoptosis in human A375 cells assessed as early apoptotic cells at 1 uM after 24 hrs by Annexin V-FITC/propidium iodide double staining-based flow cytometry (reference value: 1.19%); type: functional
A-375 [6] = assay: Induction of apoptosis in human A375 cells assessed as late apoptotic cells at 1 uM after 24 hrs by Annexin V-FITC/propidium iodide double staining-based flow cytometry (reference value: 2.36%); type: functional
A-375 [7] = assay: Induction of apoptosis in human A375 cells assessed as necrotic cells at 1 uM after 24 hrs by Annexin V-FITC/propidium iodide double staining-based flow cytometry (reference value: 0.227%); type: functional
A-375 [8] = assay: Induction of apoptosis in human A375 cells assessed as viable cells at 2 uM after 24 hrs by Annexin V-FITC/propidium iodide double staining-based flow cytometry (reference value: 96.2%); type: functional; details: A-375, 24 h, read-out: Activity
A-375 [9] = assay: Induction of apoptosis in human A375 cells assessed as early apoptotic cells at 2 uM after 24 hrs by Annexin V-FITC/propidium iodide double staining-based flow cytometry (reference value: 1.19%); type: functional
A-375 [10] = assay: Induction of apoptosis in human A375 cells assessed as late apoptotic cells at 2 uM after 24 hrs by Annexin V-FITC/propidium iodide double staining-based flow cytometry (reference value: 2.36%); type: functional
A-375 [11] = assay: Induction of apoptosis in human A375 cells assessed as necrotic cells at 2 uM after 24 hrs by Annexin V-FITC/propidium iodide double staining-based flow cytometry (reference value: 0.227%); type: functional
A-375 [12] = assay: Induction of apoptosis in human A375 cells assessed as viable cells at 4 uM after 24 hrs by Annexin V-FITC/propidium iodide double staining-based flow cytometry (reference value: 96.2%); type: functional; details: A-375, 24 h, read-out: Activity
A-375 [13] = assay: Induction of apoptosis in human A375 cells assessed as early apoptotic cells at 4 uM after 24 hrs by Annexin V-FITC/propidium iodide double staining-based flow cytometry (reference value: 1.19%); type: functional
A-375 [14] = assay: Induction of apoptosis in human A375 cells assessed as late apoptotic cells at 4 uM after 24 hrs by Annexin V-FITC/propidium iodide double staining-based flow cytometry (reference value: 2.36%); type: functional
A-375 [15] = assay: Induction of apoptosis in human A375 cells assessed as necrotic cells at 4 uM after 24 hrs by Annexin V-FITC/propidium iodide double staining-based flow cytometry (reference value: 0.227%); type: functional
A-375 [16] = assay: Induction of apoptosis in human A375 cells after 24 hrs by Annexin V-FITC/propidium iodide double staining-based flow cytometry; type: functional, cell-based
[17] = tested on: Serine/threonine-protein kinase B-raf (Homo sapiens), P15056 [V600E]; assay: Inhibition of BRAF V600E mutant in human A375 cells assessed as reduction in ERK phosphorylation by Western blot analysis; type: cell-based
Procedure, shortened: (§2)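 Cells in 6-well plates were lysed in RIPA with PMSF on ice for 30 min and cleared at 12,000 g, 4 °C. Protein was measured by BCA, run on SDS-PAGE and moved to PVDF. Blots were blocked in 5% milk/TBST, given primary antibodies (1:500–1:1000) overnight at 4 °C, then HRP secondaries (1:5000–1:10000) for 1 h. Bands were detected by ECL.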

[18] = tested on: Serine/threonine-protein kinase B-raf (Homo sapiens), P15056 [V600E]; assay: Inhibition of BRAF V600E mutant in human A375 cells assessed as reduction in MEK phosphorylation by Western blot analysis; type: cell-based; procedure, shortened: as §2
[19] = target: T1, Serine/threonine-protein kinase B-raf (Homo sapiens, UniProt P15056); assay: Induction of wild type BRAF activation in human WM1361 cells assessed as increase in ERK phosphorylation up to 0.15 uM by Western blot analysis; type: cell-based; procedure, shortened: as §2
[20] = target: T1, Serine/threonine-protein kinase B-raf; assay: Induction of wild type BRAF activation in human WM1361 cells assessed as increase in MEK phosphorylation up to 0.15 uM by Western blot analysis; type: cell-based; procedure, shortened: as §2
[21] = target: T1, Serine/threonine-protein kinase B-raf; assay: Inhibition of wild type BRAF in human WM1361 cells assessed as reduction in ERK phosphorylation at 0.5 uM by Western blot analysis; type: cell-based; procedure, shortened: as §2
[22] = target: T1, Serine/threonine-protein kinase B-raf; assay: Inhibition of wild type BRAF in human WM1361 cells assessed as reduction in MEK phosphorylation at 0.5 uM by Western blot analysis; type: cell-based; procedure, shortened: as §2
A-375 [23] = assay: Effect on total ERK protein levels in human A375 cells at 0.05 to 5 uM by Western blot analysis; type: ADME, cell-based; details: a-375, 5 µM; procedure, shortened: as §2
A-375 [24] = assay: Effect on total MEK protein levels in human A375 cells at 0.05 to 5 uM by Western blot analysis; type: ADME, cell-based; details: a-375, 5 µM; procedure, shortened: as §2

Serine/threonine-protein kinase B-raf (Mus musculus, UniProt P28028, V600E), sequence (P28028 whole entry, looked up, stated change not applied): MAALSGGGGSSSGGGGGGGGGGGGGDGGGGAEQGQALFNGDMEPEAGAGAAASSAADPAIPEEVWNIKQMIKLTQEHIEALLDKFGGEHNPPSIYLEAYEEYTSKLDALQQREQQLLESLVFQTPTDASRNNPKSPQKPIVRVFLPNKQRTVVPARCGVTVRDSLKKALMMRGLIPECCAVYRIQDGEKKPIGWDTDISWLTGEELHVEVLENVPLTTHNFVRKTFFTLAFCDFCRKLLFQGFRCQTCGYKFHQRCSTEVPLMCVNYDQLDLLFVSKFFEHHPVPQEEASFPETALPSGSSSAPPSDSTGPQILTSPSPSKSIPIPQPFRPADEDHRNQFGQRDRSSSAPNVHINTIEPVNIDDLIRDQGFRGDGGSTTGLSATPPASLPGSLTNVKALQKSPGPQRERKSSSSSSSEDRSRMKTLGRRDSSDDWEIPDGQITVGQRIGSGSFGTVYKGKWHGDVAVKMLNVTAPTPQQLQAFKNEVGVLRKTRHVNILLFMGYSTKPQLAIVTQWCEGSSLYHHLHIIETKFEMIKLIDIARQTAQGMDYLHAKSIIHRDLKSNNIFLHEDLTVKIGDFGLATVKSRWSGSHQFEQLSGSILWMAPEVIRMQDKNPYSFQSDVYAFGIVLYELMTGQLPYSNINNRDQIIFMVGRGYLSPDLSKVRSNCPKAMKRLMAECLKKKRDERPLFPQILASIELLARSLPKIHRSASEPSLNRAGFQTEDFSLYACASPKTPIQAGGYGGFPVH
T1 sequence (P15056 whole entry): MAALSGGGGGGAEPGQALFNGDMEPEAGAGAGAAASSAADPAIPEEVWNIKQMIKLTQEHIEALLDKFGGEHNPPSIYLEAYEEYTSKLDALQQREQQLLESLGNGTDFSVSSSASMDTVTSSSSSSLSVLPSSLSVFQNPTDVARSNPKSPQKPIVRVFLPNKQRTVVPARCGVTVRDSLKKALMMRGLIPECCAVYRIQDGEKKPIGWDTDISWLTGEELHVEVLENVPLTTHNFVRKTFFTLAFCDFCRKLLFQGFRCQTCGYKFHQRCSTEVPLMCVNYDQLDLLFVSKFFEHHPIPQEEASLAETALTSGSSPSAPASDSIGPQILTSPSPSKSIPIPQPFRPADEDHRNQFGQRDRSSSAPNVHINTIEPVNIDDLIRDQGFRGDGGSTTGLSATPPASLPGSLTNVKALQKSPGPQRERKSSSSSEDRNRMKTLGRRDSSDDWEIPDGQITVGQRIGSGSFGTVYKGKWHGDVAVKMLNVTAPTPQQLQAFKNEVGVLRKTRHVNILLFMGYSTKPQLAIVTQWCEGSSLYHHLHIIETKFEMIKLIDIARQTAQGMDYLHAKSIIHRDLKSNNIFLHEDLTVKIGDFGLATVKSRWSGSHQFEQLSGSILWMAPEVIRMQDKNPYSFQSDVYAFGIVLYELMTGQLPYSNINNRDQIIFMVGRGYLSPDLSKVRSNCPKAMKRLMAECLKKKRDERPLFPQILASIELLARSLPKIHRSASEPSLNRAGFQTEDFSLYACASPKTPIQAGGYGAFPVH
Serine/threonine-protein kinase B-raf (Homo sapiens), P15056 [V600E], sequence (P15056 whole entry V600E): as the sequence (P15056 whole entry) above, with V600E counted along it

SMILES: O=C(Nc1ccc2[nH]ccc2c1)c1cccc(NC(=O)c2ccccn2)c1
IC50 [1]: 3.52 µM
IC50 (A-375 [2]): 5.78 µM
IC50 (HT-29): 10.6 µM
IC50 (HCT-116): 23.8 µM
IC50 [3]: 17.4 µM

SMILES: O=C(Nc1ccc2[nH]ncc2c1)c1cccc(NC(=O)c2ccc(Br)cn2)c1
IC50 [1]: 0.46 µM
IC50 (A-375 [2]): 7.58 µM
IC50 (HT-29): 9.65 µM
IC50 (HCT-116): 22.2 µM
IC50 [3]: 19.6 µM

SMILES: O=C(Nc1ccc2[nH]ccc2c1)c1cccc(NC(=O)c2cccc(Cl)n2)c1
IC50 [1]: 6.57 µM
IC50 (A-375 [2]): 8.46 µM
IC50 (HT-29): 19.6 µM
IC50 (HCT-116): 35.5 µM
IC50 [3]: 19.2 µM

SMILES: O=C(Nc1ccc2[nH]ncc2c1)c1cccc(NC(=O)c2ccccn2)c1
IC50 [1]: 4.11 µM
IC50 (A-375 [2]): 8.29 µM
IC50 (HT-29): 17.2 µM
IC50 (HCT-116): 35.9 µM
IC50 [3]: 28.2 µM

SMILES: CNC(=O)c1cc(Oc2ccc(NC(=O)Nc3ccc(Cl)c(C(F)(F)F)c3)cc2)ccn1 [SORAFENIB]
IC50 (A-375 [2]): 3.36 µM
IC50 (HT-29): 8.44 µM
IC50 (HCT-116): 23.3 µM
IC50 [3]: 16.4 µM

SMILES: O=C(Nc1cccc(C(=O)Nc2ccc3[nH]ccc3c2)c1)c1ccccc1
IC50 [1]: 2.11 µM
IC50 (A-375 [2]): 6.49 µM
IC50 (HT-29): 10.6 µM
IC50 (HCT-116): 21.2 µM
IC50 [3]: 24.6 µM

SMILES: O=C(Nc1cccc(C(=O)Nc2ccc3[nH]ccc3c2)c1)c1ccc(Oc2ccccc2)cc1
IC50 [1]: 5.72 µM
IC50 (A-375 [2]): 10.5 µM
IC50 (HT-29): 21.1 µM
IC50 (HCT-116): 35.2 µM
IC50 [3]: 21.6 µM

SMILES: Cc1cccc(C(=O)Nc2cccc(C(=O)Nc3ccc4[nH]ncc4c3)c2)n1
IC50 [1]: 0.81 µM
IC50 (A-375 [2]): 7.46 µM
IC50 (HT-29): 11.5 µM
IC50 (HCT-116): 25.1 µM
IC50 [3]: 21.3 µM

SMILES: O=C(Nc1ccc2[nH]ncc2c1)c1cccc(NC(=O)c2cc(Cl)ccn2)c1
IC50 [1]: 1.14 µM
IC50 (A-375 [2]): 4.56 µM
IC50 (HT-29): 8.99 µM
IC50 (HCT-116): 19.7 µM
IC50 [3]: 16.2 µM

SMILES: O=C(Nc1cccc(C(=O)Nc2ccc3[nH]ccc3c2)c1)c1ccc(Cl)cc1
IC50 [1]: 2.61 µM
IC50 (A-375 [2]): 6.72 µM
IC50 (HT-29): 11.1 µM
IC50 (HCT-116): 22.3 µM
IC50 [3]: 19.6 µM

SMILES: O=C(Nc1ccc2[nH]ncc2c1)c1cccc(NC(=O)c2cccc(Cl)n2)c1
IC50 [1]: 1.05 µM
IC50 (A-375 [2]): 8.83 µM
IC50 (HT-29): 12.2 µM
IC50 (HCT-116): 24.9 µM
IC50 [3]: 27.2 µM

Second part, led by results:

IC50 [1]: 5.22 µM
IC50 (A-375 [2]): 9.12 µM
IC50 (HT-29): 16.1 µM
IC50 (HCT-116): 30.9 µM
SMILES: O=C(Nc1cccc(C(=O)Nc2ccc3[nH]ncc3c2)c1)c1ccccc1
IC50 [3]: 35.1 µM

IC50 [1]: 4.94 µM
IC50 (A-375 [2]): 9.87 µM
IC50 (HT-29): 20.5 µM
IC50 (HCT-116): 26.2 µM
SMILES: O=C(Nc1cccc(C(=O)Nc2ccc3[nH]ncc3c2)c1)c1cccc(Cl)c1
IC50 [3]: 25.5 µM

IC50 [1]: 0.18 µM
IC50 (A-375 [2]): 1.97 µM
IC50 (HT-29): 4.41 µM
IC50 (HCT-116): 18.7 µM
inhibition [17]: Dose-dependent effect
inhibition [18]: Dose-dependent effect
Activity [19]: Not Active
Activity [20]: Not Active
inhibition [21]: Active
inhibition [22]: Active
SMILES: O=C(Nc1cccc(C(=O)Nc2ccc3[nH]ncc3c2)c1)c1ccc(C(F)(F)F)cc1
IC50 [3]: 12.8 µM
viability at 1 µM (A-375 [4]): 80.3%
Activity (A-375 [5]): 8.05%
Activity (A-375 [6]): 10.1%
Activity (A-375 [7]): 1.56%
viability at 2 µM (A-375 [8]): 73.7%
Activity (A-375 [9]): 10.7%
Activity (A-375 [10]): 14.6%
Activity (A-375 [11]): 1.05%
viability at 4 µM (A-375 [12]): 71%
Activity (A-375 [13]): 12.2%
Activity (A-375 [14]): 16.1%
Activity (A-375 [15]): 0.652%
Activity (A-375 [16]): Dose-dependent effect
Activity (A-375 [23]): Non-Toxic
Activity (A-375 [24]): Non-Toxic

IC50 [1]: 8.71 µM
IC50 (A-375 [2]): 12.2 µM
IC50 (HT-29): 19.2 µM
IC50 (HCT-116): 20.5 µM
SMILES: O=C(Nc1cccc(C(=O)Nc2ccc3[nH]ncc3c2)c1)c1cccc(F)c1
IC50 [3]: 38.4 µM

IC50 [1]: 2.78 µM
IC50 (A-375 [2]): 5.74 µM
IC50 (HT-29): 14.4 µM
IC50 (HCT-116): 29.2 µM
SMILES: O=C(Nc1cccc(C(=O)Nc2ccc3[nH]ncc3c2)c1)c1ccc(Br)cc1
IC50 [3]: 24.6 µM

IC50 [1]: 0.75 µM
IC50 (A-375 [2]): 2.85 µM
IC50 (HT-29): 10.9 µM
IC50 (HCT-116): 26.2 µM
SMILES: CC(C)(C)c1ccc(C(=O)Nc2cccc(C(=O)Nc3ccc4[nH]ncc4c3)c2)cc1
IC50 [3]: 18.4 µM

IC50 [1]: 5.27 µM
IC50 (A-375 [2]): 9.45 µM
IC50 (HT-29): 18.5 µM
IC50 (HCT-116): 37.4 µM
SMILES: O=C(Nc1cccc(C(=O)Nc2ccc3[nH]ncc3c2)c1)c1ccc(Oc2ccccc2)cc1
IC50 [3]: 29.6 µM

IC50 [1]: 3.04 µM
IC50 (A-375 [2]): 7.62 µM
IC50 (HT-29): 17.9 µM
IC50 (HCT-116): 32.5 µM
SMILES: O=C(Nc1cccc(C(=O)Nc2ccc3[nH]ncc3c2)c1)c1ccc(Cl)cc1
IC50 [3]: 30.8 µM

IC50 [1]: 1.57 µM
IC50 (A-375 [2]): 7.15 µM
IC50 (HT-29): 12.2 µM
IC50 (HCT-116): 36.2 µM
SMILES: O=C(Nc1cccc(C(=O)Nc2ccc3[nH]ncc3c2)c1)c1ccc(F)cc1
IC50 [3]: 29.2 µM
